The results in this text go back to ChEMBL document CHEMBL2331135, “New selective carbonic anhydrase IX inhibitors: synthesis and pharmacological evaluation of diarylpyrazole-benzenesulfonamides” (Bioorg Med Chem, 2013).

The source made the active and inactive calls. The rule behind the calls is not given here.

The subject of test [1] is MDA-MB-231. In words: Potentiation of doxorubicin-induced cytotoxicity against human MDA-MB-231 cells under hypoxic condition at 1 uM after 72 hrs by MTS assay. In kind it is functional, cell-based. Put shortly:
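MDA-MB-231 cells (2×10^3 per well) were seeded in DMEM with 10% FCS, buffered with 22.3 mM bicarbonate, and moved to hypoxia (1% O2, 5% CO2, N2 balance). Cells were then held 72 h at 37 °C under hypoxia. Read-out was MTS, 1 h, A492. IC50 is the doxorubicin concentration giving 50% absorbance reduction. Data come from three independent experiments, six wells each.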
In general terms: Formazan colour is commonly taken as a measure of viable cells.

The subject of test [2] is MDA-MB-231. In words: Potentiation of doxorubicin-induced cytotoxicity against human MDA-MB-231 cells under normoxic condition at 1 uM after 72 hrs by MTS assay. The class given is functional, cell-based.
Test [3] concerns MDA-MB-231. In words: Cytotoxicity against human MDA-MB-231 cells after 72 hrs by MTS assay. The conditions noted are these: MDA-MB-231, 72 h.
Another test concerns the target Carbonic anhydrase 9 (Homo sapiens, UniProt Q16790). In words: Inhibition of human carbonic anhydrase 9 preincubated for 10 mins by CO2 hydration stopped-flow assay.
Test [4] is filed under the species Homo sapiens. In words: Selectivity ratio of Ki for human carbonic anhydrase 2 to Ki for human carbonic anhydrase 9. Put shortly:
(§1)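 Stopped-flow CO2 hydration assay using 0.2 mM phenol red read at 557 nm, in 10 mM Hepes pH 7.5 with 0.1 M Na2SO4. Substrate was CO2-saturated water at 25 °C. Enzyme and inhibitor were preincubated 10 min at room temperature, testing at least seven inhibitor concentrations, with dilutions going down to 0.01 nM. Ki came from Lineweaver-Burk plots, triplicates averaged. The ratios are hCA I or hCA II Ki divided by hCA IX Ki.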

For test [5], the species on record is Homo sapiens. In words: Selectivity ratio of Ki for human carbonic anhydrase 1 to Ki for human carbonic anhydrase 9. The essentials: as §1
In another test the target is Carbonic anhydrase 2 (Homo sapiens, UniProt P00918). In words: Inhibition of human carbonic anhydrase 2 preincubated for 10 mins by CO2 hydration stopped-flow assay.
The next test addresses Carbonic anhydrase 1 (Homo sapiens, UniProt P00915). In words: Inhibition of human carbonic anhydrase 1 preincubated for 10 mins by CO2 hydration stopped-flow assay.
Test [6] has as its system MDA-MB-231. In words: Ratio of IC50 for human MDA-MB-231 cells under hypoxic condition to IC50 for human MDA-MB-231 cells under normoxic condition. In kind it is functional.

Carbonic anhydrase 1, sequence (P00915 whole entry): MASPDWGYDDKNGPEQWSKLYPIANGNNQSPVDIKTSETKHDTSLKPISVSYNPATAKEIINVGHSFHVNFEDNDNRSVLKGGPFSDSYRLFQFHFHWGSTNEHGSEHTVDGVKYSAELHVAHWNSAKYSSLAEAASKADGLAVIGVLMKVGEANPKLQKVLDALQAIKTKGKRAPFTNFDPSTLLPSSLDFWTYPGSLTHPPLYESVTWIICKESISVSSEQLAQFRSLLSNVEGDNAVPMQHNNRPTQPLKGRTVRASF

Broadly, the IC50 is the concentration at which inhibition is half-maximal. Higher therefore signals weaker potency. Broadly, the Ki is the equilibrium dissociation constant of an inhibitor or competing ligand from its target. As to `NS(=O)(=O)c1ccc(-n2nc(CO)cc2-c2ccc(Br)cc2)cc1`, in the test on MDA-MB-231 [1], the outcome was Active. The result with MDA-MB-231 [2] was inactive. In the test on MDA-MB-231 [3], this molecule showed an IC50 of more than 50 µM. In addition, at Carbonic anhydrase 9, the Ki was 15 nM.
`NS(=O)(=O)c1ccc(-n2nc(CO)cc2-c2cccnc2)cc1` came in with a Ki at Carbonic anhydrase 9 of 13 nM.
Consider `NS(=O)(=O)c1ccc(-n2nc(CO)cc2-c2ccc3c(ccc4ccccc43)c2)cc1`, for which the Ratio Ki in the test listed under Homo sapiens [4] and in the test filed under Homo sapiens [5] was more than 5 in each case. For the same molecule, the Ki on Carbonic anhydrase 9 is 1860 nM; at Carbonic anhydrase 2, more than 10000 nM; on Carbonic anhydrase 1 it was more than 10000 nM.
Regarding `COc1ccc2cc(-c3cc(CO)nn3-c3cccc(S(N)(=O)=O)c3)ccc2c1`, the Ki on Carbonic anhydrase 9 was determined as 29 nM.
Take `COc1ccc2cc(-c3cc(CO)nn3-c3ccc(S(N)(=O)=O)cc3)ccc2c1Br`: at Carbonic anhydrase 9, the Ki was 30 nM.
`NS(=O)(=O)c1cccc(-n2nc(CO)cc2-c2ccccc2)c1` gave a Ki at Carbonic anhydrase 9 of 31 nM.
Still for that read-out and setting: as for `NS(=O)(=O)c1ccc(-n2nc(CO)cc2-c2cccc3ccccc23)cc1`, the figure is 254 nM; as for `NS(=O)(=O)c1ccc(-n2nc(CO)cc2-c2ccc(-c3ccccc3)cc2)cc1`, 27 nM.
With `NS(=O)(=O)c1ccc(-n2nc(CO)cc2-c2ccc3ccccc3c2)cc1`, the inhibition constant Ki at Carbonic anhydrase 9 is 17 nM.
Regarding `Cc1ccc(-c2cc(CO)nn2-c2ccc(S(N)(=O)=O)cc2)cc1`, the Ratio Ki in the test filed under Homo sapiens [4] amounted to 8; in the test listed under Homo sapiens [5], 69. The Ki at Carbonic anhydrase 2 was found to be 176 nM; on Carbonic anhydrase 1, 1510 nM.
For the molecule `NS(=O)(=O)c1ccc(-n2cc(CO)c(-c3ccc4ccccc4c3)n2)cc1`, the inhibition constant (Ki) at Carbonic anhydrase 9 was determined as 49 nM.
Regarding `COc1ccc2cc(-c3cc(CO)nn3-c3ccc(S(N)(=O)=O)cc3)ccc2c1`, the outcome with MDA-MB-231 [2] was inactive. Moreover, the 50% inhibitory concentration (IC50) in the test with MDA-MB-231 [3] is more than 50 µM. On Carbonic anhydrase 9, this molecule had an inhibition constant (Ki) of 19 nM.
For the molecule `NS(=O)(=O)c1ccc(-n2nc(-c3ccc4ccccc4c3)cc2CO)cc1`, the Ki on Carbonic anhydrase 9 was determined as 21 nM. This counts as double-digit nanomolar.
In turn, `COc1cccc(-c2cc(CO)nn2-c2ccc(S(N)(=O)=O)cc2)c1` displayed a Ki at Carbonic anhydrase 9 of 26 nM.
As for `COc1cccc2c1C(=O)c1c(O)c3c(c(O)c1C2=O)C[C@@](O)(C(=O)CO)C[C@@H]3O[C@H]1C[C@H](N)[C@H](O)[C@H](C)O1` [DOXORUBICIN], the “Ratio IC50” value in the test with MDA-MB-231 [6] is reported as 3.
Consider `NS(=O)(=O)c1ccc(-n2cc(CO)c(-c3ccccc3)n2)cc1`, for which the affinity at Carbonic anhydrase 9 corresponds to a Ki of 66 nM.
On to `NS(=O)(=O)c1ccc(-n2nc(CO)cc2-c2ccccc2)cc1`, for which the Ki at Carbonic anhydrase 9 came to 27 nM. Compared with the last molecule, the Ki is about 2.4-fold lower.
On to `NS(=O)(=O)c1cccc(-n2nc(CO)cc2-c2ccc3ccccc3c2)c1`, for which the outcome in the test with MDA-MB-231 [1] was Active. Moreover, the outcome in the test on MDA-MB-231 [2] was inactive. In the test with MDA-MB-231 [3], this molecule registered an IC50 of more than 50 µM. On Carbonic anhydrase 9, this molecule showed a Ki of 19 nM.
On Carbonic anhydrase 9, `COc1ccccc1-c1cc(CO)nn1-c1ccc(S(N)(=O)=O)cc1` showed a Ki of 32 nM.
The same measure, in the same setting: as for `COc1ccc2cc(-c3nn(-c4ccc(S(N)(=O)=O)cc4)cc3CO)ccc2c1`, the figure is 48 nM.
In the case of `NS(=O)(=O)c1ccc(-n2nc(-c3ccccc3)cc2CO)cc1`, the affinity at Carbonic anhydrase 9 corresponds to a Ki of 157 nM.
Consider `NS(=O)(=O)c1ccc(-n2nc(CCO)cc2-c2ccccc2)cc1`, for which, on Carbonic anhydrase 9, the affinity, expressed as Ki, was 23 nM.
At Carbonic anhydrase 9, `N#Cc1ccc(-c2cc(CO)nn2-c2ccc(S(N)(=O)=O)cc2)cc1` returned a Ki of 27 nM.
